Data as given in ChEMBL document CHEMBL4145582, “Cytotoxic and Antibacterial Eremophilane Sesquiterpenes from the Marine-Derived Fungus Cochliobolus lunatus SCSIO41401” (J Nat Prod, 2018).
In brackets after ≈: the same amount, converted by molar mass. Activity calls are given as the source filed them. No cut-off for these calls is given here.

How the values were obtained:
[1] = test system: ACHN; assay: Cytotoxicity against human ACHN cells after 72 hrs by CCK8 assay; type: functional, cell-based
Procedure, shortened: (§1)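 Renal cancer lines ACHN, 786-O and OS-RC-2; cell viability read by CCK-8 assay, with sorafenib as positive control.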

[2] = test system: 786-0; assay: Cytotoxicity against human 786-O cells after 72 hrs by CCK8 assay; type: functional, cell-based; procedure, shortened: as §1
[3] = test system: OS-RC-2; assay: Cytotoxicity against human OS-RC2 cells after 72 hrs by CCK8 assay; type: functional, cell-based; procedure, shortened: as §1
[4] = test system: HepG2; assay: Cytotoxicity against human HepG2 cells after 6 days by MTT assay; type: functional, cell-based; settings: for IC50: HepG2, 144 h
Procedure, shortened: (§2)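 HepG-2 and SGC7901 cells; growth inhibition read by MTT method, with 5-fluorouracil as positive control.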

[5] = test system: SGC-7901; assay: Cytotoxicity against human SGC7901 cells after 6 days by MTT assay; type: functional, cell-based; settings: for IC50: SGC-7901, 144 h; procedure, shortened: as §2
[6] = test system: Escherichia coli; assay: Antimicrobial activity against Escherichia coli ATCC 25922 after 24 hrs by serial dilution method; type: functional; settings: for MIC: ATCC 25922, 24 h
Procedure, shortened: (§3)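 Serial broth dilution in 96-well microtiter plates. Compounds and controls are dissolved in DMSO as stock. Bacteria are grown overnight at 37 °C, then diluted to 10^6 cfu/mL. E. coli and S. aureus are grown in Luria–Bertani broth. P. multocida and E. rhusiopathiae are grown in trypticase soy broth with 10% calf serum. Plates are incubated at 37 °C for 24 h and read at 630 nm.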

[7] = test system: Staphylococcus aureus; assay: Antimicrobial activity against Staphylococcus aureus subsp. aureus Rosenbach ATCC 25923 after 24 hrs by serial dilution method; type: functional; settings: for MIC: Rosenbach ATCC 25923, 24 h; procedure, shortened: as §3
[8] = test system: Erysipelothrix rhusiopathiae; assay: Antimicrobial activity against Erysipelothrix rhusiopathiae ATCC 19414 after 24 hrs by serial dilution method; type: functional; settings: for MIC: ATCC 19414, 24 h; procedure, shortened: as §3
[9] = test system: Pasteurella multocida; assay: Antimicrobial activity against Pasteurella multocida subsp. multocida ATCC 43137 after 24 hrs by serial dilution method; type: functional; settings: for MIC: ATCC 43137, 24 h; procedure, shortened: as §3

SMILES | Activity [1] | Activity [2] | Activity [3] | Activity [4] | Activity [5] | Activity [6] | Activity [7] | Activity [8] | Activity [9] | IC50 [4] | IC50 [5] | MIC [6] | MIC [7] | MIC [8] | MIC [9] | IC50 [1] | IC50 ([2]; 786-0, 72 h) | IC50 ([3]; OS-RC-2, 72 h)
Cc1cc(=O)c2c(C)cc(O)cc2o1 | inactive | inactive | inactive | inactive | inactive | inactive | inactive | inactive | inactive |  |  |  |  |  |  |  |  | 
Cc1cc(O)c2c(c1)C(=O)c1cc(O)cc(O)c1C2=O [EMODIN] |  |  |  |  |  |  |  |  |  | 1.7 µM | 5.6 µM | > 100 mg/L | 100 mg/L (≈ 370 µM) | > 100 mg/L | > 100 mg/L |  |  | 
CC[C@@H]1OC(=O)c2cc(O)ccc21 |  |  |  |  |  |  |  |  |  | > 50 µM | > 50 µM | > 100 mg/L | > 100 mg/L | > 100 mg/L | > 100 mg/L | > 50 µM | > 50 µM | > 50 µM
